The results in this text go back to publication PMC2606940 (The Journal of General Physiology, 2009).

One test addresses T1, CLC-0 E166F mutant (Torpedo marmorata, UniProt P21564, C212S/E166F).
T1 sequence (P21564 1-805 E166F/C212S): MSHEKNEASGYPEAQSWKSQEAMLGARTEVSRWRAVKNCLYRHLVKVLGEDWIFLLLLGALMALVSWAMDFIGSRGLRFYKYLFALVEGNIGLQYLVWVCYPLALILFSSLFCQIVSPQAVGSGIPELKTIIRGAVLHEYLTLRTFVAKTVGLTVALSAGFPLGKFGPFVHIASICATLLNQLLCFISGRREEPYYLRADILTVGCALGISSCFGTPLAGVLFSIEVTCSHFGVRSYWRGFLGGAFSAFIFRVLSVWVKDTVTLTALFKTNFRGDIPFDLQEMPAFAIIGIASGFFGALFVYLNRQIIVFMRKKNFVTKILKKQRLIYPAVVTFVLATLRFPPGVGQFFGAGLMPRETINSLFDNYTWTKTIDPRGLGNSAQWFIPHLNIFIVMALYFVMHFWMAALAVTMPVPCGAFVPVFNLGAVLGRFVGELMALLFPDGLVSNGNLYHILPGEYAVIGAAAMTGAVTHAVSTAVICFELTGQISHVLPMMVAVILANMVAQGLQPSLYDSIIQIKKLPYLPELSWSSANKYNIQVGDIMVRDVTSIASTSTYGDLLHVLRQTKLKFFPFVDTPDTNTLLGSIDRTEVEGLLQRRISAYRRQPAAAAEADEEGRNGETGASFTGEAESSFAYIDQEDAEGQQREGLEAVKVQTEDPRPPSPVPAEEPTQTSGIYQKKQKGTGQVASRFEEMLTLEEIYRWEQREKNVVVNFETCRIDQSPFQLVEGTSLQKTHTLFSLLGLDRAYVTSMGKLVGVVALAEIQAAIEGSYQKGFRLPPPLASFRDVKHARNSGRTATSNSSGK
The test is classed as cell-based. Particulars: read-out: Apparent affinity (K1/2). An outline of the steps: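 CLC-0 mutants (C212S background) were lipofectamine-transfected into HEK293 cells and recorded 1–3 d later from inside-out patches. Pipette and bath contained 130 mM NaCl, 5 MgCl2, 10 HEPES and 1 EGTA (pH 7.4). Test compound was perfused onto the cytoplasmic side. A +80 mV prepulse preceded steps to steady state. The last-10-ms current was normalized to bracketing blocker-free controls and fitted to a Langmuir function for K1/2.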

A further test concerns the target T2, CLC-0 E166Q mutant (Torpedo marmorata, UniProt P21564, C212S/E166Q).
T2 sequence (P21564 1-805 E166Q/C212S): T1 sequence (P21564 1-805 E166F/C212S) with F166Q
In kind it is cell-based. Put shortly:
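HEK293 cells expressed C212S-background CLC-0 mutants and were recorded 1–3 d post-transfection as inside-out patches in symmetrical 130 mM NaCl, 10 mM HEPES, pH 7.4. CPA, fatty acids or alkyl sulfates flowed continuously on the cytoplasmic side. C10–C12 compounds were diluted into bath solution from 10 mM DMSO stocks. Test steps ran from +80 to −160 mV after a +80 mV prepulse. Steady-state current was normalized to the mean of pre- and post-blocker controls, and a Langmuir K1/2 was taken at each voltage from ~4–6 patches.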

Setting [1] is: read-out: Apparent affinity (K1/2), −60 mV.
Setting [2] is: read-out: Apparent affinity (K1/2), −80 mV.
The mark [3] stands for this setting: read-out: Apparent affinity (K1/2), −100 mV.
[4] abbreviates: read-out: Apparent affinity (K1/2), −120 mV.
Setting [5] is: read-out: Apparent affinity (K1/2), −140 mV.
The mark [6] stands for this setting: read-out: Apparent affinity (K1/2), −160 mV.

Numbering of substitutions follows the chain as printed. Where two headings read alike, the source gives them in different places. Bounds are passed on as bounds.

For `CCCCCCCC(=O)O` [octanoate], the IC50 at CLC-0 E166F mutant (−40 mV) came out at 3090 ± 560 µM; at CLC-0 E166F mutant (−60 mV), 1630 ± 160 µM; on CLC-0 E166F mutant (−80 mV), 803 ± 50 µM; on CLC-0 E166F mutant (−100 mV), 455 ± 15 µM; at CLC-0 E166F mutant (−120 mV) it was 254 ± 7 µM; on CLC-0 E166F mutant (−140 mV), 150 ± 4 µM. Besides, the IC50 came out at 91 ± 1 µM on CLC-0 E166F mutant (−160 mV); 17800 ± 1500 µM at CLC-0 E166Q mutant (read-out: Apparent affinity (K1/2), −40 mV); 11400 ± 690 µM at CLC-0 E166Q mutant (setting [1]); 6940 ± 360 µM at CLC-0 E166Q mutant (setting [2]); 4210 ± 240 µM at CLC-0 E166Q mutant (setting [3]); 2530 ± 160 µM at CLC-0 E166Q mutant (setting [4]). Moreover, the IC50 at CLC-0 E166Q mutant (setting [5]) was 1450 ± 100 µM; at CLC-0 E166Q mutant (setting [6]) it was 880 ± 90 µM; at CLC-0 E166Q mutant (read-out: K1/2, Fig. 10 D) it was around 1000 µM.

Regarding `O=C(O)COc1ccc(Cl)cc1` [CPA, p-chlorophenoxy acetate], the IC50 on CLC-0 E166F mutant (−40 mV) came to 5120 ± 1720 µM; at CLC-0 E166F mutant (−60 mV), 2060 ± 300 µM; on CLC-0 E166F mutant (−80 mV), 730 ± 90 µM; at CLC-0 E166F mutant (−100 mV) it was 350 ± 30 µM; at CLC-0 E166F mutant (−120 mV) it was 170 ± 20 µM; at CLC-0 E166F mutant (−140 mV) it was 93 ± 12 µM. The IC50 on CLC-0 E166F mutant (−160 mV) was determined as 47 ± 7 µM; at CLC-0 E166Q mutant (setting [1]), 19700 ± 900 µM; at CLC-0 E166Q mutant (setting [2]) it was 14000 ± 700 µM; at CLC-0 E166Q mutant (setting [3]), 9710 ± 480 µM; at CLC-0 E166Q mutant (setting [4]) it was 6840 ± 310 µM; at CLC-0 E166Q mutant (setting [5]), 4710 ± 150 µM. Further, the IC50 at CLC-0 E166Q mutant (setting [6]) stood at 3340 ± 80 µM. The compound further showed an inhibition of current against CLC-0 E166Q mutant (300 μM CPA, −160 mV) below 10%.
